Bioassay records deposited in PubChem by The Scripps Research Institute Molecular Screening Center.
OX1R antag-1: antagonists of human orexin 1 receptor (OX1R); inhibition, % at 6.6 µM; OX1R-expressing cells, FRET antagonist read-out; hit rate 1.8% among 330,000; in the data active = inhibition mostly above about 38%, no sharp cut-off; inactive = mostly below about 40%;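 note: 0% = agonist challenge alone and 100% = reference antagonist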
Target sequence (O43613 whole entry, looked up): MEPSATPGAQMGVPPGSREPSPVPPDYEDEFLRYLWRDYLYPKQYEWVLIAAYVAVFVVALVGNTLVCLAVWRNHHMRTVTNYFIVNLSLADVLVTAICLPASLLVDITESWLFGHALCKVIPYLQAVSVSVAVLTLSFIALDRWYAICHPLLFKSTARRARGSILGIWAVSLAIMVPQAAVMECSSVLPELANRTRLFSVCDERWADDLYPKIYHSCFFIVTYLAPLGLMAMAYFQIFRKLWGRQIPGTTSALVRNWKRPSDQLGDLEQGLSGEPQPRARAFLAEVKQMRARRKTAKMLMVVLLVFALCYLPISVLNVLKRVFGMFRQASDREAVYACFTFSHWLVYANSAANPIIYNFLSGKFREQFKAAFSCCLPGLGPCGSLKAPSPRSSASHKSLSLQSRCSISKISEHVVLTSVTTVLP
CHO parental Ca: signal in parental CHO cells, OX1R antagonist counter-screen | hit rate 0.63% among 330,000 | parental CHO-K1, ATP-induced calcium, Fluo-8 fluorescence | AID 463079 | inhibition, % at 5.6 µM;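 active = inhibition above that plate's mean sample inhibition plus 3 SD, cut at about 26% in these data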;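 note: 0% = ATP-challenged DMSO wells and 100% = DMSO wells without ATP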
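Material: Parental CHO cells | Reagent: ATP | Compound dosing: Single nominal dose of 5.6 µM per compound | Detection: Intracellular calcium via Fluo-8 no-wash fluorescent dye | Read-out: % inhibition of ATP-induced calcium mobilization | Benchmarks: Low control ATP plus DMSO, high control DMSO only | Replicates: Singlicate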
OX1R antag-2: blocks the human orexin 1 receptor; AID 434989; inhibition, % at 5 µM; hit rate 0.43% among 330,000; CHO/OX1R cells, Fluo-8 calcium fluorescence, orexin A; O43613;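 active = inhibition above its plate's threshold, mean inhibition of all tested compounds on the plate plus 3 SD, cut at about 37% in these data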;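 note: 0% = orexin A challenge wells and 100% = SB-334867-A antagonist wells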
TAAR1 agonist: human TAAR1 agonism; CHO RD-HGA16 TAAR1, Fluo-8 calcium fluorescence; vehicle wells 0%, saturating PEA agonist 100%; Q96RJ0; activation, % at 3 µM; hit rate 0.99% among 360,000;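 active = activation above the mean activation of all test compounds in the run plus 3 SD, cut at about 38% in these data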
Target sequence (Q96RJ0 whole entry, looked up): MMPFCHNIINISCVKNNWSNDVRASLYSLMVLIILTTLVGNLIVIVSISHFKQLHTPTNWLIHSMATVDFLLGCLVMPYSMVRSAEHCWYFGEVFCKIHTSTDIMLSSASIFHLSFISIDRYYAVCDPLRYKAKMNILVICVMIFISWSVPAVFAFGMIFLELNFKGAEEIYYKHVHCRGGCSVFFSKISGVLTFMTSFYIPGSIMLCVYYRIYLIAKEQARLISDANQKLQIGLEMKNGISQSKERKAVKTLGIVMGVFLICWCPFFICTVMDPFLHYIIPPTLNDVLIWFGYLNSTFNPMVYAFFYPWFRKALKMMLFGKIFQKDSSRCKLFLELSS
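System: CHO-derived RD-HGA16 cells with stable Gα16 and human TAAR1 / Times: 17-24 h plating, Fluo-8 75 min 37 °C, 30 min RT / Technique: calcium-sensitive Fluo-8 signal, excitation 470-495, emission 515-575 nm / Measure: % activation relative to PEA EC100 response / Benchmarks: DMSO and PEA EC100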
TAAR1 antagonist: antagonists of human TAAR1; CHO RD-HGA16 TAAR1, Fluo-8 calcium fluorescence, antagonist; hit rate 1.5% among 360,000; AID 624466; inhibition, % at 3 µM;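 active = inhibition above a per-plate cutoff, the mean inhibition of test compounds on that plate plus 3 SD, cut at about 49% in these data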;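 note: 0% = DMSO plus EC80 beta-PEA response and 100% = DMSO alone without agonist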
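Test system – hTAAR1-expressing CHO RD-HGA16 cells, Gα16-coupled · Reagent – β-PEA at EC80 concentration, post-compound challenge · Compound dosing – 3 µM, single point · Timing – 140 s kinetic read after compound, 140 s after agonist · Detection – Fluo-8 intracellular calcium dye fluorescence, real-time kinetic reads · Control set – DMSO and EC80 PEA controls · Repeats – n of 1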
GPR7 antagonist: human neuropeptides B/W receptor 1 antagonism; GPR7-expressing cells, fluorescence antagonist assay; inhibition, % at 4.4 µM; hit rate 1.1% among 290,000; AID 1861; in the data active = inhibition above about 16%, passing the limit was not always enough;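 note: cells stimulated with the agonist NPW; 0% = agonist with vehicle and 100% = vehicle without agonist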
An asterisk follows results filed as active; · = no result shown. Most compounds without a hit are left out; they make up all but 4.6% or so of the library.

SMILES | OX1R antag-1 | CHO parental Ca | OX1R antag-2 | TAAR1 agonist | TAAR1 antagonist | GPR7 antagonist
CCCCCc1nc2sc3c(c2c(=O)n1NC(=O)c1ccc([N+](=O)[O-])cc1)CC(C)(C)OC3 | 53.4* | -0.4 | -30.2 | 7.0 | 24.9 | -13.2
COC(=O)c1sccc1NC(=O)Nc1cccc(C)c1 | 34.8 | -29.4 | -26.1 | -0.6 | 10.0 | -13.1
COc1ccc2c(c1)c(CCNNC(=O)C(C)(C)C)c(C)n2C(=O)c1ccc(Cl)cc1 | 12.9 | -18.9 | -20.4 | 0.3 | 9.1 | ·
CCN(CC)c1nc(C=Cc2ccc(N(C)C)cc2)c2nccnc2n1 | · | · | · | 61.3* | 61.7* | ·
C[C@@H]1CCCCO[C@@H](CN(C)C(=O)CCC(F)(F)F)[C@@H](C)CN([C@H](C)CO)C(=O)c2cc(NS(=O)(=O)c3cccs3)ccc2O1 | · | · | · | 1.7 | 3.1 | ·
O=C(Cc1ccccc1)Nc1ccc(N2CCOCC2)cc1 | 7.8 | 4.8 | -8.4 | 3.8 | 7.5 | 19.8
COc1ccc(CCC(=O)Nc2nc3ccccc3[nH]2)cc1 | -0.8 | 70.3* | 20.6 | 10.2 | 21.2 | -12.6
CCc1cc2c(nc1CC)CCCN2S(=O)(=O)c1ccc(C#N)cc1 | · | · | · | 1.4 | 9.4 | ·
COc1ccc(CNC(=O)C(C)N2C(=O)NC(c3ccccc3)(c3ccccc3)C2=O)cc1 (centres undefined) | 35.3* | -32.9 | 16.3 | 19.0 | -0.6 | ·
O=C(OCn1ncc(Cl)c(Cl)c1=O)c1cccc(C(F)(F)F)c1 | 6.4 | 81.4* | 51.8* | · | · | 15.8
COC(=O)C1=C(C)N(Cc2ccccc2C(F)(F)F)C(=NCc2ccc3c(c2)OCO3)NC1c1ccccc1 (centres undefined) | · | · | · | 13.5 | 10.4 | ·
COc1ccc(/C=C(\C#N)c2n[nH]c(Cn3cncn3)n2)cc1 | 24.4 | -14.5 | -17.5 | 0.0 | 6.6 | 20.3*
CCOC(=O)Cn1c(-c2ccccc2)nc2ccccc2c1=O | 74.8* | -29.3 | 14.8 | 19.8 | 10.7 | 2.5
O=c1cc(CN2CCC(Cc3ccccc3)CC2)nc2sccn12 | 36.9 | -5.8 | -11.4 | -0.8 | 3.2 | -6.3
COc1ccc(-n2ccnc2CN2CCCC(CO)(Cc3cccc(OC)c3)C2)cc1 (centres undefined) | 41.1 | -21.2 | -32.8 | 4.5 | -4.9 | -8.8
Cc1noc(C)c1COC(=O)c1cccc(N(C)C)c1 | 7.7 | -27.4 | -27.1 | 1.8 | -11.9 | -16.6
COc1cc2cc(CN(Cc3nnnn3Cc3ccco3)C3CCCCC3)c(=O)[nH]c2cc1OC | 46.5 | -12.4 | -0.1 | 9.0 | 4.3 | 4.0
CC(=O)n1c2ccccc2c2nc3ccccc3nc21 | 5.4 | -3.6 | -27.7 | · | · | -5.7
O=C(Nc1cccc([N+](=O)[O-])c1)Nc1ccc2c(c1)CCC2 | 61.6* | 43.2* | 4.8 | 2.5 | 30.9 | 19.2
O=C(NCCc1ccccc1)C1Cc2c(-c3ccc4c(c3)OCO4)ccnc2O1 (centres undefined) | · | · | · | -0.1 | -14.0 | ·
Cc1ccc2sc(NNC(=O)C3=COCCO3)nc2c1C | 6.0 | 9.6 | -8.7 | 0.7 | -6.5 | 1.4
Cc1[nH]c2c(C)cccc2c1CCNC(=O)c1ccc2c(c1[N+](=O)[O-])C(=O)c1ccccc1C2=O | 75.1 | 1.9 | 5.3 | 3.7 | 20.0 | -3.3
COc1cc(/C=C/C(=O)NC(=O)c2ccccc2O)ccc1O | 67.1* | -15.0 | -16.0 | 1.6 | -35.8 | -25.1
Cc1ccc(Cl)cc1N1CCN(C(=O)c2ccc(NS(=O)(=O)c3c(C)noc3C)cc2)CC1 | 40.9 | 43.9* | 26.3 | 1.4 | 27.2 | 5.1
COc1ccc(CCN2CC(C(=O)N(C)CC(=O)Nc3ccc(F)c(F)c3F)CC2=O)cc1OC (centres undefined) | · | · | · | -1.5 | -19.5 | ·
SMILES | OX1R antag-1 | CHO parental Ca | OX1R antag-2 | TAAR1 agonist | TAAR1 antagonist | GPR7 antagonist
O=S1(=O)N(Cc2ccccc2F)CCCN1Cc1c(F)cccc1Cl | 15.5 | 66.4* | 35.8 | -1.2 | 11.4 | -13.4
CC1(C)CC(=O)C(N=Nc2ccc(OC(F)F)cc2)=C(O)C1 | 55.5* | -7.9 | -16.2 | 0.2 | -2.0 | -11.7
O=C(NC1CCCC1)c1ccc2nc(-c3ccco3)c(-c3ccco3)nc2c1 | 63.0* | -6.6 | -11.7 | · | · | -12.3
COc1cc(/C=C2\SC(=S)N(Nc3ncc(C(F)(F)F)cc3Cl)C2=O)ccc1O | 7.0 | 39.7* | 48.6* | 52.3* | 65.7* | 10.8
O=C(Nc1ccc2c(c1)OCCO2)C(C1CC1)n1c(=O)c(-c2cc3ccccc3[nH]2)nc2ccccc21 (centres undefined) | · | · | · | 1.4 | -7.2 | ·
O=C(Cn1cnc2ccccc2c1=O)NCCCN1CCCC1=O | -2.2 | -2.8 | 2.6 | 0.4 | -0.1 | ·
N#CCCCc1cn(-c2nc3ccccc3s2)nn1 | · | · | · | 0.8 | -11.8 | ·
O=C1C(Oc2ccc(Cl)cc2)C(c2ccc3c(c2)OCO3)N1CC1CCCO1 (centres undefined) | 18.5 | -5.8 | -23.8 | 13.9 | 50.3* | 4.6
CN(C)CC(C)(C)CNC(=O)c1cc(=O)c2ccccc2o1 | 10.8 | -11.2 | 2.4 | 13.4 | 3.9 | -8.6
COC(/C(=N/O)c1ccc(Cl)cc1)c1ccccc1 (centres undefined) | 30.7 | 59.8* | 13.4 | 8.5 | 32.8 | -3.2
CCc1ccc(-c2cc(C)no2)cc1S(=O)(=O)N1CCOc2ccccc21 | 49.1* | -18.9 | -27.5 | 3.0 | 3.0 | -4.7
CC(C)N(Cc1nc(-c2ccccc2)no1)C(=O)c1ccc2c(c1)OCO2 | 49.7* | -12.1 | 2.1 | · | · | -3.9
COc1ccccc1NC(=O)N1CCN(c2cccc(C(F)(F)F)c2)CC1 | 12.8 | -14.5 | -16.7 | 9.7 | 8.0 | -7.1
COc1ccc(-c2noc(CCCCC(=O)N3CCN(c4cc(C)ccc4C)CC3)n2)cc1 | 37.7* | 73.7* | 75.3* | 0.8 | 7.0 | ·
O=C(Nc1ccc(F)c(Cl)c1)c1cc(C2CCCCN2C(=O)CCc2ccccc2)on1 (centres undefined) | · | · | · | 5.2 | 18.1 | ·
CCOc1ccc(N2C(=O)CC(NNc3nc4ccccc4s3)C2=O)cc1 (centres undefined) | 8.7 | -11.0 | -27.9 | 0.2 | 19.7 | 1.6
O=C(O)c1ccc(NC(=O)c2cn(-c3ccccc3)nc2-c2cccc(Cl)c2)cc1 | 30.3 | 11.0 | 9.9 | 5.9 | 52.5* | -14.0
COc1ccccc1NC(=O)C1=C(C)Nc2nnnn2C1c1cc(Br)ccc1OC (centres undefined) | 9.2 | 3.9 | -12.5 | 47.7* | 0.3 | 10.4
CCCc1cc(=O)[nH]c(SC(CC)C(=O)Nc2ccccc2C#N)n1 (centres undefined) | 26.1 | -21.4 | -17.6 | 11.7 | -6.3 | -9.5
CCn1c2c(n(C(C)=O)c1=O)C=C(C(=O)N1CCCC1)C(C)C(c1ccccc1)=C2 (centres undefined) | · | · | · | 7.7 | 20.6 | ·
O=C(O)c1c(NC(=O)N2CCOCC2)sc2c1CCCC2 | 2.9 | -4.6 | -7.5 | 0.3 | -9.4 | -20.8
